These compounds were tested against T1, Human immunodeficiency virus type 1 protease (Human immunodeficiency virus 1, UniProt Q72874) (assay: (§1) Inhibitory activity against HIV PR in HIV-1 infected CEM-SS cell lines). Details: not given.
Format: cell-based
In short: (§2)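 Antiviral activity in HIV-1-infected CEM cells, read out by a cell viability assay run to a previously described method. Compounds were tested across a dose range, and the antiviral IC50 was taken from the dose-response curve.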

First: CC(C)(C)NC(=O)c1ccccc1SCC(O)c1ccccc1C(=O)NC(C)(C)C (stereo not drawn)
Second: CC(C)(C)NC(=O)c1ccccc1C#CC(O)Cc1ccccc1C(=O)NC(C)(C)C (stereo not drawn)
The IC50 of the first is higher: greater than 200 µM for the first, 200 µM for the second.

First: CC(C)N1CCC(CC(O)CCc2ccccc2C(=O)NC(C)(C)C)=C(C(=O)NC(C)(C)C)C1 (stereo not drawn)
Second: CC(C)(C)NC(=O)c1ccccc1SCC(O)Cc1ccc2ccccc2c1C(=O)NC(C)(C)C (stereo not drawn)
The IC50 of the first is 2.8-fold higher: 70 µM for the first, 25 µM for the second.

Compared with `CC(C)(C)NC(=O)c1ccccc1CC(O)CSc1ccccc1NC(=O)C(C)(C)C` (stereo not drawn), `CC(C)(C)NC(=O)c1cc(C(C)(C)C)ccc1CCC(O)Cc1ccc(C(C)(C)C)cc1C(=O)NC(C)(C)C` (stereo not drawn) is lower in IC50: greater than 200 µM for the first, 7 µM for the second.

The compounds below were run against Human immunodeficiency virus type 1 protease (Human immunodeficiency virus 1) (UniProt Q72874) (assay: as §1). Details: concentration not given here.
Format: cell-based
In short: as §2

Compound `CC(C)(C)NC(=O)c1ccccc1CCC(O)CN1CCCCC1C(=O)NC(C)(C)C` (stereo in doubt; 11) has an inhibition of 20%.
For `CC(C)(C)NC(=O)c1ccccc1CCC(O)CN1CCCCC1C(=O)NC(C)(C)C` (stereo in doubt; 12), the inhibition was 35%.

Each compound was assayed against Human immunodeficiency virus type 1 protease (Human immunodeficiency virus 1) (UniProt Q72874) (assay: Inhibitory activity against HIV-1 PR in HIV-1 infected CEM-SS cell lines; activity @ 10 uM). Details: not given.
Format: cell-based

Compound `CC(C)(C)NC(=O)c1ccccc1CC[C@H](O)CN1CCC[C@H]1C(=O)NC(C)(C)C` has an inhibition of 10%.

These compounds were tested against T1, Human immunodeficiency virus type 1 protease (assay: as §1). Details: not given.
Format: cell-based

Going from `CC(C)(C)NC(=O)c1c(CC[C@H](O)Cc2ccc3ccccc3c2C(=O)NC(C)(C)C)ccc2ccccc12` to `CC(C)(C)NC(=O)c1c(CC[C@@H](O)Cc2ccc3ccccc3c2C(=O)NC(C)(C)C)ccc2ccccc12`, the Ki rises from 0.48 µM to 25 µM (52-fold). The first binds more tightly here.

Going from `CC(C)(C)NC(=O)c1ccccc1CCC(O)Cc1ccccc1C(=O)NC(C)(C)C` (stereo not drawn) to `CC(C)(C)NC(=O)c1ccccc1CC(O)CSc1ccccc1C(=O)NC(C)(C)C` (stereo not drawn), the Ki rises from 24 µM to 83 µM (3.5-fold). The first binds more tightly here.

Going from `CC(C)(C)NC(=O)c1ccccc1CCC(O)Cc1ccc2ccccc2c1C(=O)NC(C)(C)C` (stereo not drawn) to `CC(C)(C)NC(=O)c1c(CCC(O)Cc2ccc3ccccc3c2C(=O)NC(C)(C)C)ccc2ccccc12` (stereo not drawn), the Ki falls from 2.2 µM to 1.4 µM (1.6-fold).

For `CC(C)(C)NC(=O)c1cc(C(C)(C)C)ccc1CCC(O)Cc1ccc2ccccc2c1C(=O)NC(C)(C)C` (stereo not drawn), the Ki was 1.2 µM.

What follows are compounds tested against Human immunodeficiency virus type 1 protease (Human immunodeficiency virus 1) (UniProt Q72874) (assay: Inhibitory activity against HIV PR in HIV-1 infected CEM-SS cell lines; activity @ 200 uM). Details: not given.

With `CC(C)(C)NC(=O)c1ccccc1/C=C/C(O)Cc1ccccc1C(=O)NC(C)(C)C` (stereo not drawn) the inhibition was 40%.

What follows are compounds tested against Human immunodeficiency virus type 1 protease (Human immunodeficiency virus 1) (UniProt Q72874) (assay: Inhibitory activity against HIV-1 PR in HIV-1 infected CEM-SS cell lines; activity @ 10 uM). Details: not given.

With `CC(C)(C)NC(=O)c1ccccc1CC[C@@H](O)CN1CCC[C@H]1C(=O)NC(C)(C)C` the inhibition was 10%.

Reference: ChEMBL document CHEMBL1129728, “Structure-based design and synthesis of substituted 2-butanols as nonpeptidic inhibitors of HIV protease: secondary amide series” (J Med Chem, 1996)
